Assay outcomes as filed in PubChem.
Shown are actives, neighbours in structure and some others; about 3.8% of the full set was active somewhere.
KCNQ1 block: blocks the human KCNQ1 potassium channel | P51787 | CHO-K1 KCNQ1, FluxOR thallium flux fluorescence; active compounds read high | B-score at 10 µM | 310,000 tested, 1.3% active | AID 2642;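 active = compounds whose thallium flux B-score, printed positive for inhibition, exceeds three library SD while starting fluorescence stays within three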;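 also: channel opened by potassium depolarization with thallium stimulus after 20 min compound exposure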
KCNQ1 act: potentiators or activators of human KCNQ1 potassium channel | 310,000 tested, 0.35% active | CHO-K1 KCNQ1, thallium flux FluxOR fluorescence; active compounds read high | B-score at 10 µM | P51787;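 active = fluorescence ratio B-score, a plate-corrected score, at least three library SD, with initial intensity B-score within 5 SD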
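Assay system: CHO-K1 cells stably expressing KCNQ1; Medium: assay buffer with matched DMSO; Also added: K+/Tl+ depolarizing stimulus; Dosing: single dose; Timing: dye 90 min, compound 20 min, room temperature; Measured by: kinetic FluxOR thallium fluorescence, 10-s 1-Hz baseline, 110-s post-stimulus read; Read-out: peak-minus-minimum fluorescence over initial fluorescence, negative-control normalized, B-scored.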
KCNK3 block: human KCNK3 channel inhibition, primary screen; O14649; CHO-KCNK3 thallium flux, FluxOR fluorescence; active compounds read low; B-score at 10 µM; 340,000 tested, 0.84% active; AID 602410;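 active = B-score under library mean minus 4 SD, starting fluorescence ratio at most library mean plus 5 SD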;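 also: more negative B-score means stronger inhibition of thallium flux through KCNK3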
hERG protect: hERG (human) protection from proarrhythmic block | Q12809 | CHO-hERG, FluxOR thallium flux, dofetilide IC70 present | activation (rescue from dofetilide block), less the hit threshold, % at 10 µM | 310,000 tested, 0.51% active;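 active = activation above the mean of controls blocked by dofetilide plus 5 SD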;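 also: thallium influx through hERG after potassium depolarization seen as dye fluorescence rise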
Kir21 inh: inhibitors of mouse Kir2.1 inward-rectifier potassium channel. B-score at 10 µM. HEK293-Kir2.1, FluxOR thallium flux fluorescence; active compounds read low. P35561. 310,000 tested, 0.85% active;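 active = fluorescence ratio B-score at or below minus 3 SD of library scores, with starting-brightness B-score within 2 SD, cut at about -4.2 in these data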;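 also: channel flux triggered by added potassium and thallium sulfate stimulus; B-score of peak minus minimum fluorescence over baseline after thallium stimulus; more negative B-score means stronger Kir2.1 block with less thallium influx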
Target sequence (P35561 whole entry, looked up): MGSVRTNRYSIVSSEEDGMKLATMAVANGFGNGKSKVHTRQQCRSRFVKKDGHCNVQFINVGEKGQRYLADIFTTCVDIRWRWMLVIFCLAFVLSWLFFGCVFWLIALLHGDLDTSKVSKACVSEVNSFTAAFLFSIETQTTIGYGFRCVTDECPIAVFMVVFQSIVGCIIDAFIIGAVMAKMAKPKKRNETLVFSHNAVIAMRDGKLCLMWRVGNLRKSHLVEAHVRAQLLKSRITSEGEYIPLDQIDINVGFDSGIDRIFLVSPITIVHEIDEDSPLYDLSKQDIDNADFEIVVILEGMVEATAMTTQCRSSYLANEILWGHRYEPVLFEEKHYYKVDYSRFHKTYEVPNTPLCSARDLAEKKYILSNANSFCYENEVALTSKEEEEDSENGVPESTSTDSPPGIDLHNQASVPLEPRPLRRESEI
KCNK9 inh: human KCNK9 channel inhibition. Q9NPC2. HEK293 KCNK9, FluxOR thallium flux fluorescence; active compounds read low. B-score at 10 µM. 310,000 tested, 1.2% active. AID 488922;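 active = ratio B-score over 3 SD below the library mean, with starting fluorescence within 5 SD of its mean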;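 also: negative B-score means less thallium flux so channel inhibition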
A number is an active result; - = inactive; . = no result given.

SMILES	KCNQ1 block	KCNQ1 act	KCNK3 block	hERG protect	Kir21 inh	KCNK9 inh
COc1ccccc1NC(=O)c1cccc(NC(=O)c2ccco2)c1	.	.	-9.4	.	.	.
Cc1cccn2c(NCc3ccc4c(c3)OCO4)c(-c3ccc(O)cc3)nc12	-	-	-	-	-	-
O=S(=O)(NCc1cccs1)c1ccc(Br)cc1	-	-	-	-	-	-
Cc1cc(C)c(C#N)c(SCC2COc3ccccc3O2)n1 (stereo not drawn)	-	-	-	-	-	-
Cc1ccc(S(=O)(=O)N2CCSC2C(=O)O)cc1 (stereo not drawn)	-	-	-	-	-	-
Cc1ccc(OCC(=O)Nc2ccon2)c([N+](=O)[O-])c1	-	-	-	-	-	-
O=C(CSc1ccc(F)cc1)Nc1ccc2c(c1)C(=O)NC2=O	-	-	-	-	-	-
COc1ccc(NC(=O)Nc2ccc3c(c2)CC(=O)N([C@H](C)CO)C[C@H](C)[C@H](CN(C)Cc2ccc(C(=O)O)cc2)O3)cc1	.	.	-	.	.	.
C=CCn1c(=S)sc2c(=O)[nH]cnc21	-	-	-	-	-	-
CCc1nc(C)cn1S(=O)(=O)c1cc(C)c(OC)c(C)c1C	-	-	-	-	-5.6	-
Cc1ccc(S(=O)(=O)NC(C)CCc2ccccc2)cc1 (stereo not drawn)	-	-	-	-	-4.77	-
CCCCn1c(=O)n(Cc2cccc(F)c2)c(=O)c2c1ncn2Cc1ccco1	-	-	-10.3	-	-	-
c1ccc(-c2nc3nc4ccccc4nc3n2Cc2ccco2)cc1	-	-	-	-	-	-
COc1ccc(OC)c(/C=C/C(=O)NCCc2nc3ccccc3[nH]2)c1	7	-	-	-	-	-
COc1ccc(S(=O)(=O)N2CCCCC2C)cc1 (stereo not drawn)	-	-	-	-	-	-
COc1ccc(Nc2c3c(nc4ccccc24)CCC3)cc1	-	-	-	-	-12.3	-
O=C(Nc1ccccc1)c1cccc(S(=O)(=O)NCc2ccco2)c1	-	-	-	7.3	-	-
Cc1cc2ccccn2c1C(=O)c1ccc([N+](=O)[O-])cc1[N+](=O)[O-]	-	-	-	-	-	-
COC(=O)COC(=O)c1ccccc1NC(=O)c1ccccc1	-	-	-	-	-	-
CCOC(=O)c1ccccc1NC(=O)c1cccc([N+](=O)[O-])c1	-	-	-	-	-	-
CC(C)CCn1c(=O)c2ccccc2c2ccccc2c1=O	6	-	-	-	-	-
Oc1c(Br)cc(Br)cc1C=Nc1ccc2c(c1)OCCO2	-	14	-	-	-	-
COc1ccc(-n2c(C)cc(C(=O)CCl)c2C)cc1	-	8	-	-	-	-
Cc1ccc(-c2nc3c(c(SCC(=O)N4CCOCC4)n2)COC(C)(C)C3)cc1	-	-	-	-	-	-
O=S(=O)(NCc1ccc(Cl)cc1)c1cccc2cccnc12	-	-	-	-	-4.5	-
SMILES	KCNQ1 block	KCNQ1 act	KCNK3 block	hERG protect	Kir21 inh	KCNK9 inh
Cc1c(N)cccc1Cl	.	.	-	.	.	.
COc1cc(OC)c(CN2CCCCCCC2)cc1Br	-	-	-	-	-	-
CCN(c1cccc(C)c1)S(=O)(=O)c1cc2c3c(c1)CCC(=O)N3CCC2	-	-	-	-	-5.8	-
CC(C)c1ccc(NC(=O)/C(C#N)=C/c2ccncc2)cc1	-	8	-	-	-	-
COc1ccc(C(=O)N[C@H](C(=O)N2CCN(c3ccccc3F)CC2)C(C)C)cc1	-	-	-	4.9	-	-
O=C(CSc1ccc2nnc(-c3ccccn3)n2n1)Nc1ccc(F)cc1F	-	-	-	-	-	-
Cc1ccc(C(C)NC(=O)c2cccs2)cc1 (stereo not drawn)	-	-	-	-	-	-
CCOCCCNCC(O)c1ccccc1 (stereo not drawn)	-	-	-	-	-	-
CN(C)c1cccc(C(=O)N2CCCC(C(=O)c3cc(F)ccc3F)C2)c1 (stereo not drawn)	-	38	-	-	-	-
CNCCOc1ccccc1-c1ccccc1	-	-	-	-	-	-
COc1ccc(S(=O)(=O)N(Cc2ccccc2)c2ccccc2C(=O)Nc2ccccc2C(=O)NCc2ccco2)cc1	-	-	-	-	-	-6.9
Cc1ccc(/C=C/C(=O)O)cc1S(=O)(=O)N1CCCCC1	-	-	-	-	-	-
CN(C)c1ccc(NC(=O)Cn2ncn3c(cc4ccccc43)c2=O)cc1	-	-	-	8.9	-	-
